# Screening data from PubChem BioAssay.
# Yeast life ext – extends the lifespan of yeast; AID 775; S. cerevisiae growth with nicotinamide, OD615; deaD strain in restrictive glucose medium; inhibition of the nicotinamide effect, % at 10 µM; 0.68% of 130,000 active;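 active = inhibition above a set limit, placed 3 SD over the median of all compounds, cut at about 26% in these data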;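 also: 0% = nicotinamide-treated wells and 100% = cells grown without nicotinamide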
#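 Test system: DeaD-strain S. cerevisiae / Buffer or medium: restrictive glucose medium / Also added: nicotinamide 1.5 mM / Doses: one concentration, 10 µM, DMSO 0.25% / Schedule: 48 h at 30 °C / Signal: OD615 measurement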
# BB579 growth dn – reduces growth of yeast BB579 in restrictive medium | 0.51% of 140,000 active | AID 804 | S. cerevisiae BB579 growth, OD615, 48 h | inhibition, % at 10 µM;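 active = inhibition above a set limit, 3 SD over the mean compound inhibition, cut at about 44% in these data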
#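 Assay system: S. cerevisiae DeaD strain BB579 yeast. Medium: CSMM-D restrictive synthetic medium containing dextrose (glucose). Times: 4 h cell preincubation, 48 h compound exposure, 30 °C humidified. Signal: OD615 turbidity measurement. Benchmarks: positive control amphotericin B 10 µg/mL.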
# Phagocytosis inh – macrophage phagocytosis inhibition. J774A.1 macrophage IgG-bead phagocytosis, imaging. inhibition, % at 5 µM. 0.07% of 110,000 active. AID 1029;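 active = inhibition above the mean of the plate negative controls plus 5 SD, cut at about 13% in these data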;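 also: phagocytic index as fraction of beads internalized from green versus red external bead signal; plate controls were DMSO negative control for no effect and cytochalasin-D positive control for full effect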
# RAM network inh – yeast RAM network inhibition. S. cerevisiae dse1pr::URA3 reporter, 5-FOA growth OD615, 2 d; analog-sensitive cbk1-as2 kinase mutant strain. AID 868. inhibition, % at 50 µM. 1.8% of 190,000 active;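 active = inhibition above a set limit, 3 SD over mean compound inhibition, cut at about 8.4% in these data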;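 also: 0% = DMSO-only wells with no growth and 100% = 10 µM 1-NA-PP1 full growth; inhibition rescues growth on 5-FOA so higher OD means more RAM inhibition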
# Starred values were filed as active, the others as inactive; nt = no result shown; [ ] = another dose, or the depositor's remark. An excerpt weighted towards active compounds, which were near 2.7% of everything screened.
SMILES,Yeast life ext,BB579 growth dn,Phagocytosis inh,RAM network inh
CCOC(=O)c1nnc(-c2ccccc2)nc1Sc1c(Cl)cccc1Cl,-15,-42,0,5
CCCOc1ccc(Cn2c(=O)oc3ccc(C)cc32)cc1OC,nt,-37,nt,8.6*
COc1ccc(OC)c2[nH]c(=O)c(CCNC(=O)c3cc4ccccc4o3)cc12,-10,-49,-1,2
COCCCNC(=O)c1c(N)n(/N=C/c2cccs2)c2nc3ccccc3nc12,-12,-48,-3,8.7*
Cc1ccc(OC/C(O)=C(\C#N)c2nc3ccccc3s2)cc1,28*,-29,-1,4
CC1CCCC(C)N1c1nnc(NC(=O)c2cc(-c3ccc(Br)cc3)on2)s1 (configuration not stated),-7,-21,-1,6
O=C(NCCC(c1ccccc1)c1ccccc1)c1ccc(Br)o1,-4,-32,0,10*
CC(C)(C)N/N=C/c1cc(Cl)cc([N+](=O)[O-])c1O,-8,92*,-4,-1
CCC(C)/C(C)=N/NC(=O)c1ccc(COc2ccc(Cl)c(C)c2)cc1 (configuration not stated),-8,97*,-5,0
CC(=O)Nc1ccc(NC(=O)CCC(=O)OCC(=O)c2cccc([N+](=O)[O-])c2)cc1,nt,nt,nt,1
CCCCc1noc(-c2c(-c3ccccc3Cl)noc2C)n1,nt,nt,nt,1
Cc1ccc(OCC(=O)NC(=S)Nc2ccc(Br)cn2)cc1C,nt,nt,nt,9.5*
C#CC(=O)N(c1cc(OC)ccc1OC)C(C(=O)NC1CCCC1)c1cccs1 (configuration not stated),-17,-7,73*,1
C#CC(=O)N(c1ccc(OC)cc1OC)C(C(=O)NC1CCCC1)c1cccs1 (configuration not stated),nt,nt,nt,0
COc1cc(CN2CCCC(C(=O)c3ccc4c5c(cccc35)CC4)C2)cc(OC)c1O (configuration not stated),nt,nt,nt,0
COc1ccccc1N1C(=O)C2C(c3ccc(F)cc3)NN(C(=O)c3ccc(C)cc3)C2C1=O (configuration not stated),nt,nt,nt,1
CCN(CC)C1CCCCC1NS(=O)(=O)c1ccc(Cl)cc1 (configuration not stated),-15,9,0,1
COCCCn1c(-c2ccsc2)nc2c1c(=O)[nH]c(=O)n2Cc1ccccc1,-16,-59,0,6
Clc1ccc(CCNc2nc3ccccc3s2)cc1,-27,68*,nt,2
O=C(NCc1ccc2c(c1)OCO2)c1ccc(COc2cc(Cl)ccc2Cl)o1,-4,-42,1,9.4*
O=C1OCC(CO)(CO)N=C1NNc1cc(Cl)ccc1Cl,-15,64*,-1,-1
Cc1ccccc1N=Cc1cccc(O)c1O,-11,97*,-2,0
CCOc1ccc(NC(=O)CSc2nc(C)cc(C)n2)cc1,nt,-11,nt,1
Cc1ccc(OC(=S)Nc2ccc(O)cc2)cc1,nt,84*,nt,1
Cc1cc(NS(=O)(=O)c2ccc(NC(=O)c3cc4c(=O)n5ccccc5nc4s3)cc2)nc(C)n1,nt,nt,nt,9.0*
SMILES,Yeast life ext,BB579 growth dn,Phagocytosis inh,RAM network inh
CCOC(=O)c1ccc(N=c2sc(C(=O)OC)cc(=O)n2Cc2ccco2)cc1,-4,-13,0,8.6*
COc1ccc(C(=O)/C=C/N2CCCCC2)cc1OC,-6,53*,-1,3
COc1cccc(CSc2nnc(-c3ccco3)n2C)c1,-14,-34,1,1
COc1ccc(Cl)cc1N1C(=O)/C(=C\c2sccc2C)N=C1SCC(=O)NC1CC1,-17,-41,1,8.6*
O=C(NCc1ccc2c(c1)OCO2)c1ccc(CSCc2ccc(Cl)cc2)o1,6,-32,1,7
CC(Oc1ccc(Cl)cc1Cl)C(=O)NC1=NN(c2ccccc2)C(=O)C1 (configuration not stated),-19,98*,1,1
c1ccc(-c2nc3ccccc3o2)nc1,-24,8,nt,0
O=C(NC(c1ccccc1)c1ccccc1)c1cccc(S(=O)(=O)NCc2ccccc2)c1,8,-17,-4,8.6*
Cc1ccc(C)c(C(=O)COC(=O)c2ccccc2N2C(=O)C3C4CCC(C4)C3C2=O)c1 (configuration not stated),-7,-9,-1,7
CSc1ccccc1Sc1cc(C(=O)O)c2ccccc2n1,-1,-4,nt,-1
O=c1oc2ccccc2cc1-c1cn2cccnc2n1,-19,53*,3,-1
CCOc1ccc(C(C)=O)cc1CN1C(=O)C(=O)N(CC)C1=O,nt,nt,nt,2
CCc1nc2ccccc2n1CCC(C)C,-6,-12,-1,1
CC(C)OCCCN1CN(S(=O)(=O)c2ccc(Cl)cc2)c2nc3ccccc3nc21,-8,-24,-4,5
Cc1nc2nc(NCc3cccs3)nn2c(C)c1Cl,-22,-51,-1,1
O=C1c2ccccc2C(=O)N1Cc1ccco1,-11,44*,0,1
CCn1c(=O)c2c(O)cc(=O)oc2c2ccccc21,42*,-2,nt,4
O=C(CN1C(=O)CCC1=O)Nc1cccc2c1C(=O)NC2=O,nt,nt,nt,3
O=C(CCCC(=O)N(CC(=O)NC1CCCCC1)Cc1ccc2c(c1)OCO2)Nc1ccccn1,28*,-27,-1,2
O=C(O)c1ccccc1C(=O)N1CCN(c2cccc(Cl)c2)CC1,3,-12,nt,1
O=C(CCn1cnc2ccccc2c1=O)Nc1nc2c(s1)CCCC2,15,-42,41*[artifact],3
COC(=O)c1cn(CC(=O)Nc2ccc(F)cc2)c2ccccc12,nt,nt,nt,2
Cc1cc(C(=O)N/N=C/c2ccc(O)c([N+](=O)[O-])c2)n[nH]1,-2,-16,0,0
O=C(NCC1CCCO1)C(c1cccs1)N(C(=O)c1ccc(-c2ccccc2)[nH]1)C1CCCC1 (configuration not stated),-5,-16,-12,2
Cc1ccc(N2C(=N)/C(=C3/Nc4ccccc4S3)C(c3ccccc3)C2=O)cc1 (configuration not stated),4,-30,1,5
SMILES,Yeast life ext,BB579 growth dn,Phagocytosis inh,RAM network inh
CC(C)(C)n1nnnc1C(c1cccs1)N(Cc1ccccc1)Cc1ccco1 (configuration not stated),2,-17,0,9.6*
O=C(Nc1ccc(-c2nc3ccccc3[nH]2)cc1)c1ccco1,-13,-40,0,9.5*
CSCCC(NC(=O)COc1ccccc1)C(=O)O (configuration not stated),nt,nt,nt,2
Cc1ccc(NC2=C(Cl)C(=O)OC2OC(=O)c2ccc(C)cc2)cc1 (configuration not stated),nt,nt,nt,9.9*
COCCn1c(SCC(=O)Nc2ccc(C)cc2)nc2c(oc3ccccc32)c1=O,85*,-36,-3,2
CC(=O)NN1C(=O)/C(=C/c2ccc(C(C)C)cc2)SC1=S,2,-24,-3,4
